Measured values from ChEMBL document CHEMBL1143724, “4-Amino-5-vinyl-3(2H)-pyridazinones and analogues as potent antinociceptive agents: Synthesis, SARs, and preliminary studies on the mechanism of action” (Bioorg Med Chem, 2007).

How the values were obtained:
[1] = molecular target: Mu-type opioid receptor (Homo sapiens, UniProt P35372); assay: Binding affinity to mu opioid receptor
[2] = molecular target: Kappa-type opioid receptor (Homo sapiens, UniProt P41145); assay: Binding affinity to kappa opioid receptor
Kappa-type opioid receptor, sequence (P41145 whole entry): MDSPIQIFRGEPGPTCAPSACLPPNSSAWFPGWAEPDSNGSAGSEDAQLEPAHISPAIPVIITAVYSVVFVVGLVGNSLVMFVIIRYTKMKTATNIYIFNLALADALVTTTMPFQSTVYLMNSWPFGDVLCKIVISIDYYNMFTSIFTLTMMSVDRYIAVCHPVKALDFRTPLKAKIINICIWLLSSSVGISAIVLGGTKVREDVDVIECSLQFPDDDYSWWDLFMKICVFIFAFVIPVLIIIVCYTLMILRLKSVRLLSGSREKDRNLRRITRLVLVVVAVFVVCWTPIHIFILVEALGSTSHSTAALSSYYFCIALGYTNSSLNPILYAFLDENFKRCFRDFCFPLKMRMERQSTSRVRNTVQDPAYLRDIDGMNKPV

[3] = molecular target: Delta-type opioid receptor (Homo sapiens, UniProt P41143); assay: Binding affinity to delta opioid receptor
Delta-type opioid receptor, sequence (P41143 whole entry): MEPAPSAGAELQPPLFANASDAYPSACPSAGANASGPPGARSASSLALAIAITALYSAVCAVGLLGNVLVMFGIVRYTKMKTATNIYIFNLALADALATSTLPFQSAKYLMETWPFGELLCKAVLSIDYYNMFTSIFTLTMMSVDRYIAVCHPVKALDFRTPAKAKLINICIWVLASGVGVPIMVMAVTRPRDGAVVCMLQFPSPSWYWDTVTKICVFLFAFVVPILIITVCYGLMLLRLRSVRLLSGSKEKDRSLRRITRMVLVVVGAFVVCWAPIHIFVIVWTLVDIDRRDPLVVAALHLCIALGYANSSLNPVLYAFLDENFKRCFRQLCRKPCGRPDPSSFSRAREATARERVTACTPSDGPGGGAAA

[4] = system: Mus musculus; assay: Antinociceptive effect in sc dosed CD1 mouse; type: functional
In short: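 Acetic acid abdominal constriction test, with compounds given sc 30 min before acetic acid. Writhes counted over 10 min. A response was scored as protected if below 3 SD of the control mean. Six to 8 mice per dose, at least 18 per experiment.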

Mu-type opioid receptor, sequence (P35372 whole entry): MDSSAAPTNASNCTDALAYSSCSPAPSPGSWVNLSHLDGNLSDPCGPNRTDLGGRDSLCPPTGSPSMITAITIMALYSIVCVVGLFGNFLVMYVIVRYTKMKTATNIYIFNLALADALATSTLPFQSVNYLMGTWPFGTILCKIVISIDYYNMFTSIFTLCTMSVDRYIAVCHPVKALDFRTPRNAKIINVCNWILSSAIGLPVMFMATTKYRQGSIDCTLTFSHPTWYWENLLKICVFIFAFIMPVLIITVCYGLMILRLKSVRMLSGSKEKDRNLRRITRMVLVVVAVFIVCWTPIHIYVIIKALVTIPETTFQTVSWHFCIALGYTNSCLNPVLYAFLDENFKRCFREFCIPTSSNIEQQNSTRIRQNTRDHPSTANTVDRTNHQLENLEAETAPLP

| SMILES | Ki [1] | Ki [2] | Ki [3] | ED50 [4] |
| --- | --- | --- | --- | --- |
| C=Cc1c(-c2ccccc2)nn(CCCC)c(=O)c1N | > 10 µM | > 10 µM | > 10 µM |  |
| C=Cc1c(-c2ccccc2)nn(C)c(=O)c1NCCc1ccccc1 |  |  |  | 89.4 mg/kg |
